Compound activity: PubChem BioAssay, several laboratories
Arr AP2 block: human beta-arrestin and AP2 interaction inhibition | FITC-arrestin peptide / GST-AP2 beads, flow cytometry; AP2 beta2 appendage carries R879A mutation | 340,000 tested, 0.31% active | inhibition, % at 10 µM;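 active = inhibition above a set limit, near 3 SD of compounds lacking own fluorescence, cut at about 54% in these data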;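 note: plate controls were DMSO wells for no effect and 5 µM unlabelled arrestin peptide for full effect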
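test system = AP2 appendage R879A on GSH beads | buffer or medium = PBS plus Tween 20 (0.05%) and BSA (0.1%) | incubation = 12 min plus 1 h, RT | detection = bead flow cytometry, FITC channel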
Pemphigus Ab inh: inhibitors of pemphigus antibody binding to human desmoglein-3; P32926; DSG3-coupled beads, scFv-anti-DSG3-GFP binding, flow cytometry; hits give low values; binding (percent of control), % at 10 µM; 310,000 tested, 0.48% active; AID 588358;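 active = binding more than 3 SD below its plate's average and above zero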;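 note: hits lower antibody fragment binding to DSG3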
PolyA inhibitor: yeast polyadenylation inhibition; S. cerevisiae SKY197-pL101 polyadenylation reporter, beta-gal luminescence; efflux-impaired pdr1/pdr3 knockout yeast; score 100 = 6 SD above DMSO; activity score, % at 12 µM; 300,000 tested, 0.02% active; AID 1875;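 active = lowest replicate activity score at least 50, where 100 means six control SD above control mean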;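 note: yeast exposed to compound for 9 h at 30 °C; higher score means more reporter readthrough which indicates perturbed polyadenylation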
NLRP3 yeast inh: NALP3 inhibition in yeast; Yeast reconstituted NLRP3/ASC/caspase-1, beta-gal luminescence, 24 h; inhibition, % at 10 µM; 330,000 tested, 0.39% active; AID 2825;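 active = inhibition of 50% or more; inactive = inhibition below 50%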;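 note: plate controls were induced DMSO wells for no effect and uninduced yeast grown without galactose for full effect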
NALP1 inh: NALP1 inhibition; S. cerevisiae NALP1/ASC/caspase-1 growth, X-gal OD620, 72 h; inhibition, % at 10 µM; 280,000 tested, 0.61% active; AID 2071; in the data active = inhibition mostly above about 24%, no sharp cut-off; inactive = mostly below about 32%
ALR inh: human ALR oxidase inhibition via reduced H2O2; 290,000 tested, 3.8% active; P55789; inhibition, % (test concentration not listed); AID 485317; purified ALR, DTT oxidation, H2O2 HRP-luminol luminescence;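 active = mean replicate inhibition above about 79%, with every replicate also reaching it, limit read from the data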
Target sequence (P55789 whole entry, looked up): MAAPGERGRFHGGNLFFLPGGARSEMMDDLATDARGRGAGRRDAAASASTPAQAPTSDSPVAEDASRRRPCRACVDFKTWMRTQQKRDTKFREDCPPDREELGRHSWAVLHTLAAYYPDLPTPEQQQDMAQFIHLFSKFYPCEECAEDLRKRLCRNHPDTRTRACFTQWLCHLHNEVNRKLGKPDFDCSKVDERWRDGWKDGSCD
Active calls of the source: *; ? = inconclusive; . = not tested or not shown. Compounds with a hit are over-represented: about 4.6% of the library has one in this group of screens.

SMILES | Arr AP2 block | Pemphigus Ab inh | PolyA inhibitor | NLRP3 yeast inh | NALP1 inh | ALR inh
Oc1cccc(Nc2nc(-c3ccccc3Cl)nc3ccccc23)c1 | -15 | 100 | -1 | 1 | 7 | 88*
C[C@H]1CN([C@@H](C)CO)C(=O)CCCn2nncc2CO[C@@H]1CN(C)C(=O)NC1CCCCC1 | . | 100 | . | . | . | .
Cc1ccc(-c2cn3c(=S)[nH]nc3s2)cc1 | -16 | 101 | 4 | 3 | -3 | 86*
COc1ccc(S(=O)(=O)N(C)C[C@H]2Oc3c(NS(=O)(=O)c4cn(C)cn4)cccc3C(=O)N([C@H](C)CO)C[C@@H]2C)cc1 | 0 | 104 | . | 13 | . | -1
CC(C)[N+](C)(C)CC(O)CN(c1ccccc1)c1ccccc1 (configuration not stated) | -1 | 93 | 1 | 0 | -4 | 98*
C=CCOC(=O)/C=C/C(=O)NC(N)=O | 9 | 91 | ? | 0 | 1 | 98*
COc1ccc(-c2csc(NC(=O)c3ccccc3Br)c2C(=O)O)cc1 | 8 | 96 | 17 | 42 | 11 | 60
COc1ccc(OC)c(CNc2ccc3c(c2)nc(C)n3C)c1 | 6 | 105 | -24 | 23 | -3 | 85*
Cc1ccc(OCC(=O)OCC(=O)NC2CCS(=O)(=O)C2)cc1C (configuration not stated) | . | 103 | . | . | . | .
O=C(NCc1ccccc1Cl)c1cc([N+](=O)[O-])ccc1Cl | 8 | 72* | 11 | -24 | 16 | -12
O=C(Cn1c(=O)c2cccn2c2ccccc21)Nc1ccc(F)cc1F | 21 | 114 | 9 | 18 | 13 | -9
Cc1cccc(NC(=O)CSc2nccn2Cc2ccco2)c1C | 14 | 114 | -8 | 11 | 4 | 66
Oc1ccc(NCc2ccccc2OCc2ccccc2)cc1 | 18 | 122 | 7 | 23 | 44 | 9
CC(C)(CO)C(O)C(=O)NCCCO (configuration not stated) | 12 | 97 | 6 | 12 | . | -18
Cn1c2ccccc2c(=O)c2ccc(C#CC3(O)CCCCC3)cc21 | -1 | 101 | 1 | 18 | 8 | -1
COCCCNC(=S)Nc1ccc2nc(N3CCOCC3)cc(C)c2c1 | 41 | 113 | -4 | 32 | -1 | 69
FC(F)(F)c1ccc(-c2nc(=S)[nH][nH]2)cc1 | 9 | 100 | -16 | 12 | . | 99*
Cc1cc(-c2nnc(SCC(=O)Nc3nc(-c4ccccc4)cs3)o2)no1 | 6 | 86 | 0 | 13 | . | 99*
COCCN(CC(=O)Nc1ccccc1C(F)(F)F)C(=O)c1ccc(-n2cccn2)cc1 | -6 | ? | . | 1 | . | 0
COc1cccc(/C=C2/C(=O)NN(c3ccc(F)cc3)C2=O)c1 | 10 | 100 | -1 | 0 | 12 | ?
O=C(CSc1nnc(-c2ccc(F)cc2)c2ccccc12)Nc1ccccc1 | 4 | . | -12 | 7 | 25 | 99*
O=C(CNCC1CCCO1)Nc1ccc(N2CCCCCC2)cc1 (configuration not stated) | 8 | 99 | 13 | 15 | 11 | .
Cc1cc(=O)oc2cc(OCCSCCN3CCCCC3)ccc12 | 1 | . | 3 | 14 | 7 | 99*
O=C(CSCc1nc2c(nnn2Cc2ccc(F)cc2)c(=O)[nH]1)Nc1cccc(C(F)(F)F)c1 | 6 | 113 | 5 | -5 | -4 | 96*
Cc1ccccc1-c1nc(CS(=O)CC(=O)NCCc2ccc(Cl)cc2)c(C)o1 (configuration not stated) | 30 | 102 | -10 | 8 | 6 | 98*
SMILES | Arr AP2 block | Pemphigus Ab inh | PolyA inhibitor | NLRP3 yeast inh | NALP1 inh | ALR inh
COc1cccc(NC(=O)Cn2nnc(C(=O)Nc3cc(Cl)ccc3OC)c2N)c1 | -8 | 101 | 0 | 7 | 34 | -2
O=C(COC(=O)Cc1ccc(S(=O)(=O)N2CCOCC2)s1)NCc1ccccc1 | 28 | 108 | 903* | 0 | 5 | -8
CCCC(=O)Nc1ccc(Oc2ccc(NC(=O)CCC)cc2)cc1 | 7 | 55* | 7 | -10 | 8 | -21
CC1C/C(=N/NC(=O)c2cccc(F)c2)c2ccc(O)cc2C1 (configuration not stated) | -5 | 100 | -3 | 3 | 43 | 99*
CCc1ccc(NC(=O)c2cc(Br)ccc2Br)cc1 | . | . | -15 | -2 | 42* | 0
Oc1ccc(Nc2nc(-c3ccccc3F)nc3ccccc23)cc1 | 10 | 107 | -9 | 13 | 7 | 100*
CCN(CC)c1ccc(/C=N/NS(=O)(=O)c2ccc(CNC(C)=O)cc2)cc1 | 0 | 108 | -6 | 16 | . | 99*
COc1ccc(CCNC(=O)CSC(=O)c2ccccc2)cc1OC | . | 104 | -1 | 16 | 2 | 99*
COc1ccc(-n2cnc3c(N)nc(N)nc32)cc1 | 5 | 91 | . | . | . | .
Cn1c(-c2nonc2N)nc2ccccc21 | -3 | 112 | 2 | 14 | 29* | -19
O=C(CSc1nnc(Cn2cnc3ccccc32)o1)Nc1cccc2ccccc12 | 0 | 106 | 11 | 10 | 13 | 99*
CCOCCCNC(=O)c1ccc(C2SCC(=O)N2Cc2ccccc2)cc1 (configuration not stated) | -1 | 110 | 19 | -4 | 10 | .
CCCCNc1cc(NC(C)=O)cc2cc(OC)c(OC)cc12 | 9 | 112 | -3 | 21 | -35 | 99*
Cc1ccc(S(=O)(=O)NN=Cc2ccccc2Cl)cc1 | . | 102 | . | . | . | .
Cc1ccccc1CCNC(=O)C1CCN(S(=O)(=O)c2ccc(-n3cnnn3)cc2)CC1 | 5 | 108 | 2 | . | 31* | .
CCC(C(=O)O)n1cnc2scc(-c3ccc(C)c(C)c3)c2c1=O (configuration not stated) | 17 | 125 | 0 | 8 | -1 | 93*
O=C(CSc1nnc(NC(=O)C2CC2)s1)Nc1ccc(F)cc1F | -29 | 107 | 24 | 15 | -2 | -3
O=C(NC(=S)N1CCN(c2ccccc2)CC1)c1ccccc1 | -25 | . | -6 | 9 | -6 | ?
Cn1nccc1C(=O)Oc1ccc(/C=N/NC(=O)c2ccccc2O)cc1 | . | 110 | -3 | 1 | 10 | 93*
COc1ccc(S(=O)(=O)N2CCCC(C(=O)NC3CCCCC3)C2)cc1 (configuration not stated) | -2 | 112 | 15 | 10 | 34* | -14
